{"source": "ChEMBL document CHEMBL3232832", "about": "“Derivatives of dibenzothiophene for positron emission tomography imaging of α7-nicotinic acetylcholine receptors” (J Med Chem, 2013)", "format_in_all_cases": "ADME, organism-based", "conditions_in_all_cases": "in vivo, 1.5 h", "key": {"[1]": {"assay": "Drug uptake in CD-1 mouse superior and inferior colliculus at 70 uCi, iv administered 10 mins post ketanserin challenge measured after 90 mins; call rule not given here", "summary_of_the_method": "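Male CD-1 mice (25–30 g). […] Brains removed 90 min later and dissected on ice. Regions weighed and gamma-counted against injectate standards. Result as %ID/g, mean ± SD, n=3; ANOVA versus controls.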"}, "Brain [2]": {"tested_on": "Brain", "assay": "Drug uptake in CD-1 mouse other brain region at 70 uCi, iv after 90 mins in presence of cytisine"}, "Cortex": {"tested_on": "Cortex", "assay": "Drug uptake in CD-1 mouse cortex at 70 uCi, iv administered 10 mins post spiperone challenge measured after 90 mins", "summary_of_the_method": "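Male CD-1 mice, n=3. Drug at 2 mg/kg s.c. in saline:DMSO 5:1, with vehicle controls. [18F] radiotracer (70 µCi, SA ~14000 mCi/µmol) given i.v. 10 min later. Regions harvested 90 min after tracer, gamma counted, expressed as %ID/g. Compared by single-factor ANOVA.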"}, "Brain [3]": {"tested_on": "Brain", "assay": "Drug uptake in CD-1 mouse other brain regions at 0.07 mCi, iv after 90 mins co-administered with SSR180711", "summary_of_the_method": "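Male CD-1 mice. [18F]tracer (0.07 mCi, SA 7900 mCi/µmol, 0.2 mL) co-injected i.v. with blocker at 0 (vehicle), 0.02, 0.2, 1 or 3 mg/kg. Blocker dissolved in saline:alcohol 9:1, pH 5.5. Brain regions harvested at 90 min and gamma-counted. %ID/g, mean ± SD, n=3 per dose; ANOVA versus controls.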"}}, "data": [{"smiles": "O=S1(=O)c2cc(N3CCN4CCC3CC4)ccc2-c2cccc([18F])c21", "values": [{"measurement": "Drug uptake", "setting": "[1]", "result": "Active"}, {"measurement": "Drug uptake", "setting": "Brain [2]", "result": "Not Active"}, {"measurement": "Drug uptake", "setting": "Cortex", "result": "Active"}, {"measurement": "Drug uptake", "setting": "Brain [3]", "result": "Not Active"}]}]}
